What was measured:
[1] = AUC (0 to 6 hrs) in wild-type mouse at 10 mg/kg, po; assay type: ADME, organism-based; set-up: time < 6 hr, dose 10 mg/kg, route oral; details: plasma
Outline: (§1)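 Fasted (3 h) FVB WT mice (n = 5) were given 10 mg/kg by gavage (10 ml/kg of 1 mg/ml, an ethanol stock diluted 10-fold in saline). Tail-vein plasma was collected from 0.25 to 6 h and measured by LC-MS/MS. Only the trapezoidal AUC0-6 was calculated. Cmax and Tmax were taken from the observed data.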

[2] = Cmax in wild-type mouse at 10 mg/kg, po; assay type: ADME, organism-based; set-up: dose 10 mg/kg, route oral; details: in vivo; outline: as §1
[3] = Tmax in wild-type mouse at 10 mg/kg, po; assay type: ADME, organism-based; set-up: dose 10 mg/kg, route oral; details: in vivo; outline: as §1
[4] = AUC (0 to 6 hrs) in wild-type mouse at 1 mg/kg, po; assay type: ADME, organism-based; set-up: time < 6 hr, dose 1 mg/kg, route oral; details: plasma
Outline: (§2)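 Male FVB WT or Mdr1a/1b–/– mice (n = 5) were fasted 3 h. They received 1 mg/kg by gavage (10 ml/kg of 0.1 mg/ml, made as an ethanol stock diluted 100-fold in saline). Tail-vein plasma was sampled at 0.25, 0.5, 1, 2, 4 and 6 h and analysed by LC-MS/MS. Noncompartmental trapezoidal AUC0-6 and AUC(0-∞). Cmax and Tmax were taken from the observed data.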

[5] = AUC (0 to infinity) in wild-type mouse at 1 mg/kg, po; assay type: ADME, organism-based; set-up: time infinity, dose 1 mg/kg, route oral; details: plasma; outline: as §2
[6] = Cmax in wild-type mouse at 1 mg/kg, po; assay type: ADME, organism-based; set-up: dose 1 mg/kg, route oral; details: in vivo; outline: as §2
[7] = Tmax in wild-type mouse at 1 mg/kg, po; assay type: ADME, organism-based; set-up: dose 1 mg/kg, route oral; details: in vivo; outline: as §2
[8] = AUC (0 to 6 hrs) in mdr1a/1b double knockout mouse at 1 mg/kg, po; assay type: ADME, organism-based; set-up: time < 6 hr, dose 1 mg/kg, route oral; details: plasma; outline: as §2
[9] = AUC (0 to infinity) in mdr1a/1b double knockout mouse at 1 mg/kg, po; assay type: ADME, organism-based; set-up: dose 1 mg/kg, route oral, time infinity; details: plasma; outline: as §2
[10] = Cmax in mdr1a/1b double knockout mouse at 1 mg/kg, po; assay type: ADME, organism-based; set-up: dose 1 mg/kg, route oral; details: in vivo; outline: as §2
[11] = Tmax in mdr1a/1b double knockout mouse at 1 mg/kg, po; assay type: ADME, organism-based; set-up: dose 1 mg/kg, route oral; details: in vivo; outline: as §2
[12] = AUC (0 to 6 hrs) in wild-type mouse at 1 mg/kg, iv; assay type: ADME, organism-based; set-up: time < 6 hr, dose 1 mg/kg, route intravenous; details: plasma
Outline: (§3)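 Male FVB WT or Mdr1a/1b–/– mice (n = 5). Dosing solution was 10 mg/ml in absolute ethanol, diluted 50-fold with saline to 0.2 mg/ml, and given as a single i.v. tail-vein bolus of 1 mg/kg (5 ml/kg). Tail-vein plasma was sampled at 0.125–6 h and analysed by LC-MS/MS. Noncompartmental analysis with trapezoidal AUC0-6 and AUC(0-∞). CL = dose/AUC(0-∞). Wilcoxon rank sum test.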

[13] = AUC (0 to infinity) in wild-type mouse at 1 mg/kg, iv; assay type: ADME, organism-based; set-up: time infinity, dose 1 mg/kg, route intravenous; details: plasma; outline: as §3
[14] = AUC (0 to 6 hrs) in mdr1a/1b double knockout mouse at 1 mg/kg, iv; assay type: ADME, organism-based; set-up: time < 6 hr, dose 1 mg/kg, route intravenous; details: plasma; outline: as §3
[15] = AUC (0 to infinity) in mdr1a/1b double knockout mouse at 1 mg/kg, iv; assay type: ADME, organism-based; set-up: time infinity, dose 1 mg/kg, route intravenous; details: plasma; outline: as §3
[16] = Plasma clearance in wild-type mouse at 1 mg/kg, iv; assay type: ADME, organism-based; set-up: dose 1 mg/kg, route intravenous
[17] = Plasma clearance in mdr1a/1b double knockout mouse at 1 mg/kg, iv; assay type: ADME, organism-based; set-up: dose 1 mg/kg, route intravenous; outline: as §3
Mus musculus [18] = experiment: Toxicity in mdr1a/1b double knockout mouse assessed as decrease in respiratory frequency at 10 mg/kg, po after 15 to 30 mins; assay type: organism-based; set-up: dose 10 mg/kg, route oral; details: in vivo
Outline: (§4)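 Fasted (3 h) WT and Mdr1a/1b–/– mice (n = 5) received 10 mg/kg orally by gavage in ethanol/saline (10 ml/kg). They were observed 15 to 30 min after dosing for signs of poisoning, including limb paralysis and respiratory frequency.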

Mus musculus [19] = experiment: Toxicity in mdr1a/1b double knockout mouse assessed as paralyzed fore limb and hind limb at 10 mg/kg, po after 15 to 30 mins; assay type: organism-based, Hindlimb; set-up: dose 10 mg/kg, route oral; details: in vivo; outline: as §4
Mus musculus [20] = experiment: Toxicity in wild-type mouse at 10 mg/kg, po after 15 to 30 mins; assay type: organism-based; set-up: dose 10 mg/kg, route oral; details: in vivo; outline: as §4
Mus musculus [21] = experiment: Toxicity in mdr1a/1b double knockout mouse at 1 mg/kg, po; assay type: organism-based; set-up: dose 1 mg/kg, route oral; details: in vivo
Mus musculus [22] = experiment: Ratio of AUC (0 to infinity) in mdr1a/1b double knockout mouse to AUC (0 to infinity) in wild-type mouse at 1 mg/kg, po; assay type: ADME, organism-based; set-up: dose 1 mg/kg, route oral; details: in vivo; outline: as §2
Mus musculus [23] = experiment: Ratio of AUC (0 to 6 hrs) in mdr1a/1b double knockout mouse to AUC (0 to 6 hrs) in wild-type mouse at 1 mg/kg, po; assay type: ADME, organism-based; set-up: dose 1 mg/kg, route oral; details: in vivo; outline: as §2
Mus musculus [24] = experiment: Ratio of Cmax in mdr1a/1b double knockout mouse to Cmax in wild-type mouse at 1 mg/kg, po; assay type: ADME, organism-based; set-up: dose 1 mg/kg, route oral; details: in vivo; outline: as §2
Mus musculus [25] = experiment: Ratio of Tmax in mdr1a/1b double knockout mouse to Tmax in wild-type mouse at 1 mg/kg, po; assay type: ADME, organism-based; set-up: dose 1 mg/kg, route oral; details: in vivo; outline: as §2
Mus musculus [26] = experiment: Ratio of AUC (0 to 6 hrs) in mdr1a/1b double knockout mouse to AUC (0 to 6 hrs) in wild-type mouse at 1 mg/kg, IV; assay type: ADME, organism-based; set-up: dose 1 mg/kg, route intravenous; details: in vivo; outline: as §3
Mus musculus [27] = experiment: Ratio of AUC (0 to infinity) in mdr1a/1b double knockout mouse to AUC (0 to infinity) in wild-type mouse at 1 mg/kg, iv; assay type: ADME, organism-based; set-up: dose 1 mg/kg, route intravenous; details: in vivo; outline: as §3
Mus musculus [28] = experiment: Ratio of plasma clearance in mdr1a/1b double knockout mouse to plasma clearance in wild-type mouse at 1 mg/kg, iv; assay type: ADME, organism-based; set-up: dose 1 mg/kg, route intravenous; details: in vivo; outline: as §3
[29] = Drug uptake in wild-type mouse plasma at 1 mg/kg, iv after 180 mins by LC-MS/MS analysis; assay type: ADME, organism-based; set-up: dose 1 mg/kg, route intravenous; details: read-out: Drug uptake
Outline: (§5)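 WT or Mdr1a/1b–/– mice (n = 4) received a single 1 mg/kg i.v. tail-vein bolus (5 ml/kg; 0.2 mg/ml in ethanol/saline). At 180 min, plasma, brain, liver and small intestinal contents were collected. Salinomycin was quantified by LC-MS/MS. Brain/plasma ratios were calculated. Wilcoxon rank sum test.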

[30] = Drug uptake in wild-type mouse brain at 1 mg/kg, iv after 180 mins by LC-MS/MS analysis; assay type: ADME, organism-based; set-up: dose 1 mg/kg, route intravenous; details: read-out: Drug uptake; outline: as §5
[31] = Drug uptake in wild-type mouse liver at 1 mg/kg, iv after 180 mins by LC-MS/MS analysis; assay type: ADME, organism-based; set-up: dose 1 mg/kg, route intravenous; details: read-out: Drug uptake; outline: as §5
[32] = Drug uptake in wild-type mouse small intestinal content at 1 mg/kg, iv after 180 mins by LC-MS/MS analysis; assay type: ADME, organism-based; set-up: dose 1 mg/kg, route intravenous; details: read-out: Drug uptake; outline: as §5
[33] = Ratio of drug uptake in brain to drug uptake in plasma in wild-type mouse at 1 mg/kg, iv after 180 mins by LC-MS/MS analysis; assay type: ADME, organism-based; set-up: dose 1 mg/kg, route intravenous; outline: as §5
[34] = Drug uptake in mdr1a/1b double knockout mouse plasma at 1 mg/kg, iv after 180 mins by LC-MS/MS analysis; assay type: ADME, organism-based; set-up: dose 1 mg/kg, route intravenous; details: read-out: Drug uptake; outline: as §5
[35] = Drug uptake in mdr1a/1b double knockout mouse brain at 1 mg/kg, iv after 180 mins by LC-MS/MS analysis; assay type: ADME, organism-based; set-up: dose 1 mg/kg, route intravenous; details: read-out: Drug uptake; outline: as §5
[36] = Drug uptake in mdr1a/1b double knockout mouse liver at 1 mg/kg, iv after 180 mins by LC-MS/MS analysis; assay type: ADME, organism-based; set-up: dose 1 mg/kg, route intravenous; details: read-out: Drug uptake; outline: as §5
[37] = Drug uptake in mdr1a/1b double knockout mouse small intestinal content at 1 mg/kg, iv after 180 mins by LC-MS/MS analysis; assay type: ADME, organism-based; set-up: dose 1 mg/kg, route intravenous; details: read-out: Drug uptake; outline: as §5
[38] = Ratio of drug uptake in brain to drug uptake in plasma in mdr1a/1b double knockout mouse at 1 mg/kg, iv after 180 mins by LC-MS/MS analysis; assay type: ADME, organism-based; set-up: dose 1 mg/kg, route intravenous; outline: as §5
Plasma = experiment: Ratio of drug uptake in plasma in mdr1a/1b double knockout mouse to drug uptake in plasma in wild-type mouse at 1 mg/kg, iv after 180 mins by LC-MS/MS analysis; assay type: ADME, organism-based; set-up: dose 1 mg/kg, route intravenous; details: in vivo, 3 h; outline: as §5
Brain = experiment: Ratio of drug uptake in brain in mdr1a/1b double knockout mouse to drug uptake in brain in wild-type mouse at 1 mg/kg, iv after 180 mins by LC-MS/MS analysis; assay type: ADME, organism-based; set-up: dose 1 mg/kg, route intravenous; details: in vivo, 3 h; outline: as §5
Liver = experiment: Ratio of drug uptake in liver in mdr1a/1b double knockout mouse to drug uptake in liver in wild-type mouse at 1 mg/kg, iv after 180 mins by LC-MS/MS analysis; assay type: ADME, organism-based; set-up: dose 1 mg/kg, route intravenous; details: in vivo, 3 h; outline: as §5
[39] = Ratio of drug uptake in small intestinal content in mdr1a/1b double knockout mouse to drug uptake in small intestinal content in wild-type mouse at 1 mg/kg, iv after 180 mins by LC-MS/MS analysis; assay type: ADME, organism-based; set-up: dose 1 mg/kg, route intravenous; details: in vivo, 3 h; outline: as §5

CC[C@@H](C(=O)[C@@H](C)[C@@H](O)[C@H](C)[C@@H]1O[C@@H]([C@@H](CC)C(=O)O)CC[C@@H]1C)[C@H]1O[C@]2(C=C[C@@H](O)[C@]3(CC[C@@](C)([C@H]4CC[C@](O)(CC)[C@H](C)O4)O3)O2)[C@H](C)C[C@@H]1C [SALINOMYCIN]
AUC(0-t) at 6 h [1]: 2130 ng·h/mL | Cmax [2]: 517 ng/mL | Tmax [3]: 30 min | AUC(0-t) at 6 h [4]: 62.1 ng·h/mL | AUC(0-inf) [5]: 80.2 ng·h/mL | Cmax [6]: 13.2 ng/mL | Tmax [7]: 2 h | AUC(0-t) at 6 h [8]: 196 ng·h/mL | AUC(0-inf) [9]: 251 ng·h/mL | Cmax [10]: 41 ng/mL | Tmax [11]: 2 h | AUC(0-t) at 6 h [12]: 1310 ng·h/mL | AUC(0-inf) [13]: 1370 ng·h/mL | AUC(0-t) at 6 h [14]: 2370 ng·h/mL | AUC(0-inf) [15]: 2810 ng·h/mL | clearance [16]: 13.7 mL/min/kg | clearance [17]: 6.17 mL/min/kg | Activity (Mus musculus [18]): Toxic | Activity (Mus musculus [19]): Toxic | Activity (Mus musculus [20]): Non-toxic | Activity (Mus musculus [21]): Non-toxic | Ratio AUC (Mus musculus [22]): 3.1 | Ratio AUC (Mus musculus [23]): 3.2 | Ratio (Mus musculus [24]): 3.1 | Ratio (Mus musculus [25]): 1 | Ratio AUC (Mus musculus [26]): 1.8 | Ratio AUC (Mus musculus [27]): 2 | Ratio (Mus musculus [28]): 0.5 | concentration at 3 h [29]: 72.5 ng/mL | concentration at 3 h [30]: 9.2 ng/g | concentration at 3 h [31]: 7400 ng/g | concentration at 3 h [32]: 210 ng/g | Kp at 3 h [33]: 0.13 | concentration at 3 h [34]: 270 ng/mL | concentration at 3 h [35]: 53.2 ng/g | concentration at 3 h [36]: 6500 ng/g | concentration at 3 h [37]: 290 ng/g | Kp at 3 h [38]: 0.2 | Ratio (Plasma): 3.7 | Ratio (Brain): 5.8 | Ratio (Liver): 0.9 | Ratio [39]: 1.4
